# Assay results from the RNAGym collection of RNA variant scans (doi:10.1126/science.aae0568).
# This sample holds only a part of the variants without activity.
# B1: tRNA (parent)
# chain: GUUCCGUUGGCGUAAUGGUAACGCGUCUCCCUCCUAAGGAGAAGACUGCGGGUUCGAGUCCCGUACGGAACG
# Variants of: B1
# Test: yeast fitness relative to wild type (ratio to wild type); higher = fitter; tRNA-Arg(CCU), competitive growth, 37 C, YPD
# Summary of the method: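 For this measurement, the tRNA-Arg(CCU) gene was varied by chemical synthesis at a 3% per-site mutation rate across 69 sites, and each variant was placed at the native genomic locus in Saccharomyces cerevisiae. The pooled strains went through a 24-hour competition in YPD at 37°C in six parallel replicates, with amplicons from start and end populations read by 100-nucleotide paired-end sequencing. Darwinian fitness relative to wild type followed from the change in each genotype's frequency. Genotypes needed ≥ 100 starting reads, and estimates < 0.5 were set to 0.5.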
row,Variant,yeast fitness
1,C29U C60A,0.627
2,C29U C60U,0.758
3,C29U C60G,0.515
4,C30A C34A,0.76
5,C30A C34U,0.752
6,C29U C31G C34A,≤ 0.5
7,C29U A42C G67C,0.505
8,C29U G63A A69U,0.641
9,C29U C34G A43U C62U,≤ 0.5
10,C30A U54A A69C,0.539
11,C29U G48C,0.859
12,C29U G48A,0.986
13,C30A G44C U59A A69U,0.65
14,C29U C34U A57C G63A A70G,≤ 0.5
15,C30A U32A A57C,≤ 0.5
16,C30A A45U C49A G51A C62G,≤ 0.5
17,C30A C33A C62A,≤ 0.5
18,C29U A36U C66G,≤ 0.5
19,C30A C46U,0.939
20,C29U G50C U53C A57U C61G,≤ 0.5
21,C29U A37U G67A,0.643

row,Variant,yeast fitness
1,C29U A37C C49U C55G G68C,≤ 0.5
2,C29U C34G G38C U54A A57C,≤ 0.5
3,C30A A43G,0.958
4,C30A A43U,0.936
5,C30A U32A G38A C55A A65C,≤ 0.5
6,C29U G63A,0.803
7,C29U U54C,0.83
8,C30G A43U G48C C55A G63A,≤ 0.5
9,C30A U54C,0.811
10,C29U G52A,0.728
11,C30A G50A G67A,0.543
12,C29U A40G U47A,0.582
13,C30A A40U G51C C61U,0.646
14,C29U A40C C66U,0.642
15,C30A A36U G68A,0.543
16,C30A C55U A70C,0.545
17,C29U C34A A42U U47C,0.64
18,C29U C30U U59A,≤ 0.5
19,C29U C60G C62U,0.546
20,C30G A37C G68A,≤ 0.5
21,C30A G63A,0.83

row,Variant,yeast fitness
1,C30A G50C A69U,≤ 0.5
2,C30A G58C G63A,≤ 0.5
3,C30A C31U A36G C55U,≤ 0.5
4,C29U G38C A69U,0.581
5,C30A A43U C55G G63C G67C,≤ 0.5
6,C30A U53A C66U,≤ 0.5
7,C29U C30A G38A,≤ 0.5
8,C29U A40U A65U,0.584
9,C30A C62A A70G,0.547
10,C29U G38C G63A,≤ 0.5
11,C30A G38A A42U,≤ 0.5
12,C29U A37C C55A G58A,≤ 0.5
13,C30G A45C C61A G67C,≤ 0.5
14,C30A G39A U47A G63C,0.528
15,C29U C31A U53G,≤ 0.5
16,C29U A42U C61U C66A,≤ 0.5
17,C30A G50A G56A,0.742
18,C29U A40G U47A C61U C62A A70G,≤ 0.5
19,C29U A37G G48A G68C A69U,0.662
20,C30A C34G A65U,≤ 0.5
21,C29U C30U U32C C55G G58A U64A,≤ 0.5

row,Variant,yeast fitness
1,C29U A57U C62A,≤ 0.5
2,C29U A37C A40G A42U,≤ 0.5
3,C29U C31A C55U A57C,0.62
4,C29U C34G A36C,≤ 0.5
5,C29U G50C,0.664
6,C29U G39A C46A,1.13
7,C29U C66G,0.732
8,C30A G39C,0.656
9,C29U C31U A70G,0.726
10,C29U C33U U54A G56A,≤ 0.5
11,C30A C31G U32A C60U,≤ 0.5
12,C29U C33A G63A A65C C66A,≤ 0.5
13,C30A C31G G67C,0.546
14,C29U A45U C61U,0.644
15,C30A C31U A42C,0.943
16,C29U G56A C66U,0.619
17,C29U G56C,0.595
18,C29U G56A,0.765
19,C29U G44A A57G,0.623
20,C30A C46U G52C,0.568
21,C30A A36C G52A,≤ 0.5
